Measured values from ChEMBL document CHEMBL1130417 (J Med Chem, 1997).
Where “and” joins values, the source holds several entries; their conditions need not be identical. Equal values may be shown once.

What was measured:
[1] = target: Delta-type opioid receptor (Rattus norvegicus, UniProt P33533); test: Inhibition of radioligand [3H]DADLE binding to rat brain Opioid receptor delta 1
In short: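 Rat brain membranes were labelled with [3H]DADLE (1.7–2.5 nM) for 3–4 h at 25 °C in Tris-HCl pH 7.4 with 100 mM choline chloride, 3 mM MnCl2, protease inhibitor cocktail and 100 nM DAMGO to block μ sites. Nonspecific binding was set with 20 μM levallorphan. Displacement used 8–10 drug concentrations, run twice. IC50 and slope factor came from curve fitting.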

Mu-type opioid receptor [2] = target: Mu-type opioid receptor (Rattus norvegicus, UniProt P33535); test: Inhibition of radioligand [3H]DAMGO binding to rat brain Opioid receptor mu 1 […]
In short: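 Rat brain membranes were labelled with [3H]DAMGO (1–3 nM) for 4 h at 25 °C in 50 mM Tris-HCl pH 7.4 with protease inhibitor cocktail. Nonspecific binding was set with 20 μM levallorphan. Displacement used 8–10 drug concentrations, run twice, with drug diluted in Tris pH 7.4 containing 1 mg/mL BSA. IC50 and slope factor came from curve fitting.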

[3] = target: Opioid receptors; mu & delta (Rattus norvegicus) (UniProt P33533+P33535); test: Mu/delta inhibitory ratio of compound determined Rat brain receptors
Mu-type opioid receptor [4] = target: Mu-type opioid receptor (Cavia porcellus, UniProt P97266); test: Agonist activity was evaluated in guinea pig ileum (GPI) preparations at Opioid receptor mu 1; format: functional, tissue-based
In short: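 Longitudinal muscle–myenteric plexus strips from male Hartley guinea pig ileum (250–500 g) were held in 37 °C oxygenated Krebs bicarbonate under 1 g tension.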

[5] = target: Delta-type opioid receptor (Mus musculus, UniProt P32300); test: Agonist activity was evaluated in mouse vas deferens (MVD) preparations at Opioid receptor delta 1; format: functional
In short: (§1)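 Vas deferens from male ICR mice (25–40 g) was held in 37 °C oxygenated magnesium-free Krebs bicarbonate under 0.5 g tension. Tissue was field-stimulated at 0.1 Hz with 2-ms supramaximal pulses.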

Cavia porcellus = species: Cavia porcellus; test: IC50 ratio on Mu receptor of GPI to the delta receptor MVD
In short: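 The ratio is guinea pig ileum IC50 divided by mouse vas deferens IC50. Both tissues were electrically stimulated at 0.1 Hz, the ileum with 0.4-ms and the vas deferens with 2-ms pulses, and exposed to cumulative agonist doses.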

Mus musculus = species: Mus musculus; test: Agonist activity was evaluated in mouse vas deferens (MVD) preparations at opioid delta receptor; format: functional; in short: as §1

Sequence of Mu-type opioid receptor (Cavia porcellus, UniProt P97266) (P97266 whole entry): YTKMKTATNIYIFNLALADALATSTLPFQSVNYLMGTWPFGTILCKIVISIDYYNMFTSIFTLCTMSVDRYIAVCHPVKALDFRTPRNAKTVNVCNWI
Sequence of Delta-type opioid receptor (Mus musculus, UniProt P32300) (P32300 whole entry): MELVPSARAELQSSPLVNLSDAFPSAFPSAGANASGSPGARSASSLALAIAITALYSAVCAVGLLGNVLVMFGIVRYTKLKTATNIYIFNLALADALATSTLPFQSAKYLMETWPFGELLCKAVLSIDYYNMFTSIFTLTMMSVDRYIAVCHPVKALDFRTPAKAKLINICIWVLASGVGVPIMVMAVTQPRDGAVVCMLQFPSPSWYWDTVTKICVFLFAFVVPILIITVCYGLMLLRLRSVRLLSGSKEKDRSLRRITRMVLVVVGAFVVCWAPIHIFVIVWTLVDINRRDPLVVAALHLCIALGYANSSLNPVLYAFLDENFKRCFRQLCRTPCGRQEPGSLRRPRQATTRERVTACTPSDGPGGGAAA
Sequence of Mu-type opioid receptor (Rattus norvegicus, UniProt P33535) (P33535 whole entry): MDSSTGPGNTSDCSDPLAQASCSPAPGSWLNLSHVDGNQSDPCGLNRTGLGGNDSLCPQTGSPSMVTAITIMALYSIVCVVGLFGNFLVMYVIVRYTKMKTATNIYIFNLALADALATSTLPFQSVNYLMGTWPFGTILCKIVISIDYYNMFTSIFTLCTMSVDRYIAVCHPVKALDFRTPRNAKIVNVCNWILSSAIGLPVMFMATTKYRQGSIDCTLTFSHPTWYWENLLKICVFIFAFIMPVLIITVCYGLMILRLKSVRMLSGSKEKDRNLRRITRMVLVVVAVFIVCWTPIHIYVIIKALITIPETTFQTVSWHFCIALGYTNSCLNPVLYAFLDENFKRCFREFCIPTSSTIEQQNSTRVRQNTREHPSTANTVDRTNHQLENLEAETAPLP
Sequence of Opioid receptors; mu & delta (Rattus norvegicus) (P33533 whole entry, looked up): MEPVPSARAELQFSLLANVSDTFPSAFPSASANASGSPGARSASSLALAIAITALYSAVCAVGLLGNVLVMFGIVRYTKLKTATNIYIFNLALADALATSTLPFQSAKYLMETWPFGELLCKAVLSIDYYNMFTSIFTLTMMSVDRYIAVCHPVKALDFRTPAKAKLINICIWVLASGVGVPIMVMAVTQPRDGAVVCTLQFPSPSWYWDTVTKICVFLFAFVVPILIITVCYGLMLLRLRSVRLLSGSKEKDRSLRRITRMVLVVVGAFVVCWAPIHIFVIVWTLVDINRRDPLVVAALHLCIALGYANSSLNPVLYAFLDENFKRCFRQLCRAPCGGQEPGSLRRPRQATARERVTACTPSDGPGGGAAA
Sequence of Opioid receptors; mu & delta (Rattus norvegicus) (P33535 whole entry, looked up): as the sequence (P33535 whole entry) above
Sequence of Delta-type opioid receptor (Rattus norvegicus, UniProt P33533) (P33533 whole entry): as the sequence (P33533 whole entry, looked up) above

Row | Compound | IC50 [1] [nM] | IC50 (Mu-type opioid receptor [2]) [µM] | Ratio [3] | further results
1 | C=CCN1C[C@H](C)N([C@@H](c2ccc(C(=O)N(CC)CC)cc2)c2cccc(F)c2)C[C@H]1C | 62.5 | > 10 | > 160 | 
2 | C=CCN1C[C@H](C)N([C@@H](c2ccc(C(=O)N(CC)CC)cc2)c2cccc(I)c2)C[C@H]1C | 41.1 | 3.38 | 82.2 | 
3 | C=CCN1C[C@H](C)N([C@H](c2ccc(C(=O)N(CC)CC)cc2)c2cccc(I)c2)C[C@H]1C | 3.91 | 1.23 | 314 | IC50 (Mu-type opioid receptor [4]): > 3000 nM; IC50 [5]: 44.2 nM
4 | C=CCN1C[C@H](C)N([C@@H](c2ccc(C(=O)N(CC)CC)cc2)c2cccc(O)c2)C[C@H]1C | 11.4 |  |  | 
5 | C=CCN1C[C@@H](C)N([C@H](c2ccc(C(=O)N(CC)CC)cc2)c2cccc(F)c2)C[C@@H]1C (single isomer, unassigned) | 4.75 | > 10 | > 2110 | 
6 | C=CCN1C[C@@H](C)N([C@H](c2ccc(C(=O)N(CC)CC)cc2)c2cccc(O)c2)C[C@@H]1C (single isomer, unassigned) | 1.74 |  |  | 
7 | CC(NC(=O)[C@@H](N)Cc1ccc(O)cc1)C(=O)N[C@@H](Cc1ccccc1)C(=O)N[C@@H](CC(=O)O)C(=O)N[C@H](C(=O)N[C@H](C(=O)NCC(N)=O)C(C)C)C(C)C (single isomer, unassigned) [DELTORPHIN C] |  |  |  | IC50 (Mu-type opioid receptor [4]): 15000 nM
8 | C=CCN1C[C@H](C)N([C@H](c2ccc(C(=O)N(CC)CC)cc2)c2cccc(O)c2)C[C@H]1C (stereo in doubt; (+)-1) | 1.49 |  |  | 
9 | C=CCN1C[C@H](C)N([C@@H](c2ccccc2)c2ccc(C(=O)N(CC)CC)cc2)C[C@H]1C (stereo in doubt; (+)-22) [listing 1 of 2 here] | 0.94 | > 2.5 |  | IC50 (Mu-type opioid receptor [4]): 8580 nM
10 | C=CCN1C[C@H](C)N([C@@H](c2ccccc2)c2ccc(C(=O)N(CC)CC)cc2)C[C@H]1C (stereo in doubt; (+)-22) [listing 2 of 2 here] |  |  | > 2660 | Ratio (Cavia porcellus): 813
11 | C=CCN1C[C@H](C)N([C@H](c2ccc(C(=O)N(CC)CC)cc2)c2cccc(F)c2)C[C@H]1C (stereo in doubt; (+)-23) [listing 1 of 2 here] | 2.92 | 1.98 |  | IC50 (Mu-type opioid receptor [4]): 2600 nM; IC50 (Mus musculus): 200 nM; IC50 [5]: 9.77 nM and 10.3 nM
12 | C=CCN1C[C@H](C)N([C@H](c2ccc(C(=O)N(CC)CC)cc2)c2cccc(F)c2)C[C@H]1C (stereo in doubt; (+)-23) [listing 2 of 2 here] |  |  | 677 | Ratio (Cavia porcellus): 265
13 | C=CCN1C[C@H](C)N([C@@H](c2ccc(C(=O)N(CC)CC)cc2)c2cccc(OC)c2)C[C@H]1C (stereo in doubt; (+)-25) |  | 5.71 |  | 
14 | C=CCN1C[C@H](C)N([C@H](c2ccccc2)c2ccc(C(=O)N(CC)CC)cc2)C[C@H]1C (stereo in doubt; (+)-26) [listing 1 of 2 here] | 60 | > 10 |  | 
15 | C=CCN1C[C@H](C)N([C@H](c2ccccc2)c2ccc(C(=O)N(CC)CC)cc2)C[C@H]1C (stereo in doubt; (+)-26) [listing 2 of 2 here] |  |  | > 167 | 
16 | C=CCN1C[C@H](C)N([C@H](c2ccc(C(=O)N(CC)CC)cc2)c2cccc(O)c2)C[C@H]1C (stereo in doubt; (-)-1) | 58.3 |  |  | 
17 | C=CCN1C[C@H](C)N([C@@H](c2ccccc2)c2ccc(C(=O)N(CC)CC)cc2)C[C@H]1C (stereo in doubt; (-)-22) [listing 1 of 2 here] | 852 | > 10 |  | 
18 | C=CCN1C[C@H](C)N([C@@H](c2ccccc2)c2ccc(C(=O)N(CC)CC)cc2)C[C@H]1C (stereo in doubt; (-)-22) [listing 2 of 2 here] |  |  | > 11.7 | 
19 | C=CCN1C[C@H](C)N([C@H](c2ccc(C(=O)N(CC)CC)cc2)c2cccc(F)c2)C[C@H]1C (stereo in doubt; (-)-23) [listing 1 of 2 here] | 1380 | > 10 |  | 
20 | C=CCN1C[C@H](C)N([C@H](c2ccc(C(=O)N(CC)CC)cc2)c2cccc(F)c2)C[C@H]1C (stereo in doubt; (-)-23) [listing 2 of 2 here] |  |  | > 7.3 | 
21 | C=CCN1C[C@H](C)N([C@@H](c2ccc(C(=O)N(CC)CC)cc2)c2cccc(OC)c2)C[C@H]1C (stereo in doubt; (-)-25) |  | 9.14 |  | IC50 (Mu-type opioid receptor [4]): 1520 nM
22 | C=CCN1C[C@H](C)N([C@H](c2ccccc2)c2ccc(C(=O)N(CC)CC)cc2)C[C@H]1C (stereo in doubt; (-)-26) [listing 1 of 2 here] | 9.22 | 8.45 |  | IC50 (Mu-type opioid receptor [4]): 1780 nM; IC50 [5]: 126 nM
23 | C=CCN1C[C@H](C)N([C@H](c2ccccc2)c2ccc(C(=O)N(CC)CC)cc2)C[C@H]1C (stereo in doubt; (-)-26) [listing 2 of 2 here] |  |  | > 916 | 
